# Compounds with a hit are over-represented: about 4.5% of the library has one in this group of screens.
# APP 5'UTR act = APP 5'UTR luciferase reporter activation; 1% of 190,000 active; activation, % at 2 µM; SH-SY5Y APP 5'UTR luciferase reporter, luminescence; zero percent = DMSO vehicle wells; AID 1276;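 active = activation above a set limit, based on mean plus 3 SD of controls, cut at about 140% in these data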
# STAT1 activator = STAT1 signaling activation. 2.6% of 200,000 active. AID 932. activation (% of control), % at 5.5 µM. NIH 3T3 STAT1-luciferase reporter, IFN-gamma, luminescence; 100% = IFN-gamma alone, no compound;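 active = activation above the screen-wide mean activation plus 3 SD, cut at about 130% in these data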;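 also: raw ratio to IFN-gamma control signal so 100% means no change and 0% no light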
# PERK inh = human PERK inhibition, primary cell-based screen. Q9NZJ5. CHO PERK-DD fusion, SEAP luminescence translation reporter. inhibition, % at 5.6 µM. 0.17% of 220,000 active. AID 1416;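 active = inhibition above the mean inhibition of all tested compounds plus 3 SD, set separately per screening campaign, cut at about 2.9% in these data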;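 also: PERK kinase domain activated by AP20187 dimerizer at 100 nM; 0% = DMSO with dimerizer and 100% = rapamycin at 8.4 µM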
# NF-kB expr up = raises NF-kB expression in human neuronal cells; NF-kB reporter expression; hits give high values; fold change at 12.5 µM; 1.6% of 190,000 active; in the data active = fold change above about 3.3
# AHR activator = activates the human aryl hydrocarbon receptor. P35869. AHR-responsive luciferase reporter cells, luminescence. activation, % at 5 µM. 2.5% of 320,000 active; in the data active = activation above about 47%;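 also: 0% = vehicle wells and 100% = reference agonist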
# Target sequence (P35869 whole entry, looked up): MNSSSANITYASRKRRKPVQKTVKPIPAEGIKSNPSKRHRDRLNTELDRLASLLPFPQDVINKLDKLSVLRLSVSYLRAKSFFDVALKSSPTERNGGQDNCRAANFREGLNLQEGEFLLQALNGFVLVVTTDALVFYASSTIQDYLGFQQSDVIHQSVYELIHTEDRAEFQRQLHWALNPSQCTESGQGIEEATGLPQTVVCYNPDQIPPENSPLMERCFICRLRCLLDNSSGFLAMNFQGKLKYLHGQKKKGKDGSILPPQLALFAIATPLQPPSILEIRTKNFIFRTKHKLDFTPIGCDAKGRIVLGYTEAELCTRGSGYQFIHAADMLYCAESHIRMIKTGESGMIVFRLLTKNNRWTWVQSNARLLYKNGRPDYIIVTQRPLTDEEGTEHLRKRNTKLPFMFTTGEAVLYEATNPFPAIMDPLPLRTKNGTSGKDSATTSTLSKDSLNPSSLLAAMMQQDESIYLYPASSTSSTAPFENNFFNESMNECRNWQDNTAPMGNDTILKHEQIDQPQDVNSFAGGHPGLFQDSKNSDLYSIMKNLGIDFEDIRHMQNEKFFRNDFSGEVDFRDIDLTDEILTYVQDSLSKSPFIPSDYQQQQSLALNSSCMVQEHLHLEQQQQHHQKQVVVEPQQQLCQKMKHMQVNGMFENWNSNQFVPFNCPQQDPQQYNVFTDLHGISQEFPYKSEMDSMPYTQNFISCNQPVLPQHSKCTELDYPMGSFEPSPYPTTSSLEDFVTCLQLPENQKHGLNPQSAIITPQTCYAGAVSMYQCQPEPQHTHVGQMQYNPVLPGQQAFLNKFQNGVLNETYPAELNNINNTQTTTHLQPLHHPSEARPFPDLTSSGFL
# Mdm2 ligase inh = inhibitors of human Mdm2 E3 ubiquitin ligase. signal enhancement, % at 5 µM. cell-based MDM2 ubiquitination luciferase reporter, 2 h; 0 = plate control, 100 = twice control, blank-subtracted. 0.11% of 210,000 active;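 active = signal enhancement of 30% or more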;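 also: luminescence tracks abundance of the self-degrading MDM2-luciferase fusion protein; higher signal means inhibition of MDM2 E3 ligase activity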
#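 Assay system: mammalian cells stably expressing self-ubiquitinating, self-degrading MDM2 E3–luciferase fusion. Quantity: 2000 cells in each well. Medium: DMEM culture medium. Compound dosing: single-point 5 µM. Timing: cell settling 4 h, compound treatment 2 h, both 37 °C. Technique: luciferase luminescence. Read-out basis: percent signal gain over controls, blank-subtracted. Benchmarks: plate controls and plate blanks.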
# * marks the source's active call; other numbers are inactive results; / = not tested or not shown.
SMILES,APP 5'UTR act,STAT1 activator,PERK inh,NF-kB expr up,AHR activator,Mdm2 ligase inh
N#Cc1cccc(-n2nnnc2-c2ccc3c(c2)OCO3)c1,27.9,112.1,0.7,3.53*,56.8*,-5.0
Cc1[nH]c2ccccc2c1/C=N/NC(=O)c1cc(C(C)(C)C)[nH]n1,/,/,0.9,/,21.8,0.3
CC(C)(C)N=Cc1cc(-c2ccccc2)sc1O,/,138.5*,-0.8,3.26,10.1,-25.2
CCCC(=O)c1ccc(N2CCCCC2)c(F)c1,51.2,130.3*,2.1,1.76,-2.4,-13.7
CCc1ccc2oc(-c3ccc(OC)cc3)cc(=Nc3c(C)n(C)n(-c4ccccc4)c3=O)c2c1,172.8*,105.3,0.7,0.64,56.6*,3.0
Cc1ccc(S(=O)(=O)N2CCC(C(=O)OCC(=O)N3CCCC3=O)CC2)cc1C,/,/,/,/,-1.5,/
Cc1ccc(C#N)c(SCC(=O)Nc2nccs2)n1,175.0*,111.6,0.3,2.39,62.8*,-46.4
COc1ccc(OCCC(=O)Nc2nccs2)cc1,-3.1,106.5,2.0,1.49,-0.3,-5.7
COc1ccc(-c2nc(-c3ccncc3)no2)cc1OC,78.1,132.0*,0.2,1.08,3.0,-17.2
O=C(CSc1nnc(-c2csc3c2CCCC3)o1)Nc1ccccc1,202.7*,138.0*,-0.5,3.4*,23.8,-26.6
CNc1ncc(C(=O)c2ccc(Cl)c(Cl)c2)s1,-0.3,124.8,-0.3,4.32*,2.2,-18.3
CC(O)CNC12CC3CC(CC(C3)C1)C2 (stereo unspecified),8.7,108.4,0.9,1.09,-1.3,-5.8
Oc1ccc(-c2nc3c4c(ncn3n2)-c2ccccc2CC42CCCC2)cc1,-13.0,107.0,0.7,0.67,4.9,-7.9
Cc1cc(NC2CCCC2)n2ncc(-c3ccccc3)c2n1,/,/,/,/,5.8,/
CC1(C)CC(=O)C=C(NCCO)C1,-7.8,101.9,3.1*,1.05,-0.4,-11.4
O=C(Nc1ccc(Cl)c(Cl)c1)Nc1ccon1,/,/,/,/,70.8*,/
COc1cc(/C=N\n2nnnc2N)ccc1OCc1ccc(F)cc1,2.9,111.6,-0.9,0.88,-6.7,-8.9
c1ccc2c3n(nc2c1)CCCO3,/,/,/,/,-2.6,/
O=C(OCc1cn(-c2ccc(Cl)c(Cl)c2)nn1)c1ccccc1,-0.9,101.4,1.5,1.08,-1.8,-8.2
CC(=O)Nc1ccc2nc(NC(=O)c3ccc([N+](=O)[O-])o3)sc2c1,/,/,/,/,57.6*,/
O=C(Oc1ccccc1/C=C\C(=O)c1cc2ccccc2o1)c1ccccc1,163.0*,85.8,0.6,5.7*,67.8*,-13.8
Cc1cc(C(=O)COC(=O)c2ccc(O)cc2)c(C)n1-c1ccccc1F,185.0*,126.0,0.1,1.28,-4.0,-38.0
COc1ccc(C2=NN(C(=O)CN3CCOCC3)C(c3nc4ccccc4[nH]3)C2)cc1 (stereo unspecified),121.7,132.8*,0.3,1.11,1.4,-4.8
CCn1nc(C)c(/C=N\NC(=O)c2cccc(OC)c2)c1C,-1.0,97.3,1.2,0.96,49.3*,-16.9
c1ccc(-c2cc(N3CCCCCC3)n[nH]2)cc1,28.2,130.1*,0.2,1.4,37.6,1.3
SMILES,APP 5'UTR act,STAT1 activator,PERK inh,NF-kB expr up,AHR activator,Mdm2 ligase inh
CCOC(=O)c1sc(N/N=C/c2cccc(C)c2)nc1C,15.0,129.9*,0.7,1.62,98.0*,-16.5
CC(C)=CCc1c(O)cc2c(=O)c3ccc(O)cc3oc2c1O,/,/,/,/,62.5*,/
Nc1cc(=O)[nH]c(SCC(=O)c2ccc(F)cc2)n1,/,/,/,/,1.1,/
CCOC(=O)C1=C(CC)Nc2ccccc2N/C1=N\S(=O)(=O)c1cc(Br)ccc1Br,10.7,91.6,1.5,0.88,/,5.5
COc1ccc(C(=O)/C=C2\NCC3c4ccccc4CCN3C2=O)cc1 (stereo unspecified),6.1,100.1,-0.1,0.95,88.8*,-13.3
CCC(=O)NC(Nc1ncc(C)s1)(C(=O)OC)C(F)(F)F (stereo unspecified),1.7,104.0,0.2,1.09,-0.9,-1.1
O=C(O)c1ccc(N=NN2CCCCC2)cc1,56.8,134.6*,1.0,1.89,5.0,-8.8
O=C(NCc1cccs1)c1cc(S(=O)(=O)N2CCOCC2)ccc1N1CCCC1,/,/,/,/,1.2,/
Cc1ccc(CNC(=O)c2ccc(NS(=O)(=O)c3cccs3)cc2)cc1,/,/,/,/,-1.7,/
COc1cc2c(cc1OC)CN(C(=O)c1sc(-c3cnccn3)nc1C)CC2,/,/,0.2,/,1.4,4.6
Cc1cc(C)c[n+](-c2nc3ccccc3nc2C(=C=[N-])C#N)c1,3.2,96.5,0.1,4.39*,-2.4,-5.6
CCOC(=O)c1ccc(NC(=O)COc2ccc(CNCCO)cc2OCC)cc1,5.7,95.2,1.4,0.81,-0.2,-3.8
CCOc1ccccc1NC(=O)Nc1ccccn1,/,/,0.2,/,54.4*,-11.5
NNC(=O)c1cc(-c2ccccc2)sc1N,/,/,1.7,/,55.9*,-11.3
CC(=O)Nc1sc2c(c1C#N)CCCCC2,9.3,105.0,0.2,1.35,11.5,-16.8
CCOc1cccc2cc(-c3cn4cc(C)ccc4n3)c(=O)oc12,-3.4,141.4*,0.2,3.46*,0.1,-43.8
CC(/C=C/c1ccccc1F)=N\NC(=O)c1ccc(Cl)cc1,-2.2,92.7,0.8,0.83,11.9,-9.2
Cc1ccc(-c2cc(C(F)F)n3ncc(C(=O)N4CCCCC4c4cccnc4)c3n2)cc1 (stereo unspecified),-15.3,91.4,0.4,1.06,4.4,3.9
Cc1nnc(N/N=C/c2ccccc2O)n1N,-13.8,109.4,0.7,1.32,48.1*,-4.7
COc1ccc(-c2noc(-c3cccc(Cl)c3)n2)cc1OC,51.6,114.5,-1.3,2.02,1.8,-7.2
O=S(=O)(Cc1nc2ccccc2s1)c1ccccc1,73.2,138.1*,-0.8,2.18,33.5,-7.3
O=C(CN1CCN(C(=O)c2cccc(S(=O)(=O)N3CCCC3)c2)CC1)Nc1ccc(F)cc1,/,/,/,/,1.8,/
CCOc1ncccc1C(=O)Nc1nc(SC)ns1,27.4,123.9,-0.1,0.91,21.4,-4.8
O=S(=O)(Nc1ncnc2sc3c(c12)CCC3)c1ccc(Cl)s1,-0.4,109.5,0.1,1.2,47.9*,8.8
COc1ccc(OCC(=O)Nc2cc(NC(=O)COc3ccc(OC)cc3)cc(C(=O)O)c2)cc1,/,/,/,/,0.8,/
SMILES,APP 5'UTR act,STAT1 activator,PERK inh,NF-kB expr up,AHR activator,Mdm2 ligase inh
O=C(CN1CCN(Cc2ccccc2)CC1)N/N=C/c1c[nH]c2ccccc12,6.2,105.7,0.0,0.92,15.9,-7.7
CCCCn1c(NC(=S)Nc2ccccc2)nc2ccccc21,23.7,93.3,-0.5,1.15,66.1*,-5.5
O=c1oc2cc(Cl)ccc2n1CSc1nc2ccccc2s1,-0.2,119.2,0.1,8.64*,40.1,-7.7
CN1/C(=C\C(=O)c2cccnc2)Sc2ccccc21,126.6,134.1*,-0.5,2.83,13.3,-7.6
O=C(NCc1ccccc1)C1CCCN(C(=O)NCc2ccccc2)C1 (stereo unspecified),/,/,/,/,1.1,/
Cc1nc(-c2coc3cc(O)c(C)cc3c2=O)cs1,142.0*,90.1,0.4,2.85,9.3,-66.4
Cc1ccc(Cl)c2sc(NC(=O)C3=COCCO3)nc12,/,/,/,/,58.1*,/
CCOC(=O)CSc1nc2c(cnn2-c2ccc(Cl)cc2)c(=O)[nH]1,/,/,/,/,5.1,/
O=C(c1cccc(F)c1)N1CCCC(C(=O)N2CCN(c3ccccc3)CC2)C1 (stereo unspecified),/,/,-0.8,/,2.3,-36.2

# Screening results as filed in PubChem BioAssay.
